{"source": "ChEMBL document CHEMBL3808358", "about": "“Rational Design of Small Peptides for Optimal Inhibition of Cyclooxygenase-2: Development of a Highly Effective Anti-Inflammatory Agent” (J Med Chem, 2016)", "key": {"[1]": {"target": "Prostaglandin G/H synthase 1 (Homo sapiens) (UniProt P23219)", "sequence (P23219 whole entry)": "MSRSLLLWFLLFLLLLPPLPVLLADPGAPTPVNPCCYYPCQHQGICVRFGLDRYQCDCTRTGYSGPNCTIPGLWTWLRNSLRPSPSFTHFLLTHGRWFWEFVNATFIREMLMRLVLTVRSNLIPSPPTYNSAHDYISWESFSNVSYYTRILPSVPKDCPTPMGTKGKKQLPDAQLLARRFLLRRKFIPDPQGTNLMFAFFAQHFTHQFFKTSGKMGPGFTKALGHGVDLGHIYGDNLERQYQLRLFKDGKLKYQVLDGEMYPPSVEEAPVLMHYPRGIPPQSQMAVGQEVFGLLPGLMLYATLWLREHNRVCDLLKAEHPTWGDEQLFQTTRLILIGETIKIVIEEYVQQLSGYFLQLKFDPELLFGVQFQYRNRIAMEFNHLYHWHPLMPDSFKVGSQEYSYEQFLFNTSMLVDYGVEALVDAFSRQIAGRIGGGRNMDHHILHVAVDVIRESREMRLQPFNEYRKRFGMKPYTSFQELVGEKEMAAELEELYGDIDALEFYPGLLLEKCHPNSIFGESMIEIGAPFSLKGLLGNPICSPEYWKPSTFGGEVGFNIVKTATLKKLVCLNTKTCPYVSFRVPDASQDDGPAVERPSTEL", "test": "Inhibition of COX1 in healthy human whole blood assessed as calcium ionophore A23187-stimulated TXB2 level at 1 uM preincubated for 60 mins followed by A23187 addition measured after 30 mins by ELISA", "assay_type": "tissue-based", "method_in_brief": "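Fresh venous blood from a healthy volunteer is collected in EDTA. 1 mL samples receive compound, indomethacin or DMSO vehicle (final 1 μM). After 60 min, A23187 is added (final 50 μM). After 30 min, samples are centrifuged at 4 °C and TxB2 in plasma is measured by ELISA, read at 420 nm. Samples are run in duplicate.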"}, "[2]": {"test_system": "Mus musculus", "test": "Analgesic activity in Swiss albino mouse assessed as reduction in capsaicin-induced paw licking at 5 mg/kg, ip dosed 30 mins before capsaicin injection measured for 10 mins relative to control", "assay_type": "functional", "method_in_brief": "(§1)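 Swiss albino mice of either sex (25-35 g), kept at 22 ± 2 °C on a 12 h light/dark cycle with free food and water. 5 animals per group. Capsaicin (1.6 μg in 20 μL) is injected into the plantar surface of the hind paw. Pain is scored as the number of paw lickings over 10 min.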"}, "[3]": {"test_system": "Mus musculus", "test": "Analgesic activity in Swiss albino mouse assessed as reduction in capsaicin-induced paw licking at 5 to 10 mg/kg, ip dosed 30 mins before capsaicin injection measured for 10 mins", "assay_type": "functional, organism-based", "method_in_brief": "as §1"}, "[4]": {"test_system": "Mus musculus", "test": "Analgesic activity in Swiss albino mouse assessed as reduction in formalin-induced paw flinches in neurogenic phase at 5 mg/kg, ip dosed 30 mins before formalin injection measured up to 5 mins", "assay_type": "functional, organism-based", "method_in_brief": "(§2)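 Swiss albino mice of either sex (25-35 g). 20 μL of 2% formalin is injected into the plantar surface of the right hind paw 30 min after treatment. Hind paw flinches are counted for the neurogenic phase (0-5 min) and the inflammatory phase (15-30 min). Results are given as mean ± SEM.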"}, "[5]": {"test_system": "Mus musculus", "test": "Analgesic activity in Swiss albino mouse assessed as reduction in formalin-induced paw flinches in inflammatory phase at 5 mg/kg, ip dosed 30 mins before formalin injection measured after 15 to 30 mins", "assay_type": "functional, organism-based", "method_in_brief": "as §2"}, "[6]": {"test_system": "Mus musculus", "test": "Analgesic activity in Swiss albino mouse assessed as reduction in capsaicin-induced paw licking at 5 to 10 mg/kg, ip dosed 30 mins before capsaicin injection measured for 10 mins in presence of […] A23187 pre-treated 30 mins before compound dosing", "assay_type": "functional, organism-based", "method_in_brief": "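Mice of either sex (25-35 g), 5 per group. The modulator is given 30 min before the test compound, and capsaicin 30 min after that: substance P 10 µg/kg, L-arginine 40 mg/kg, L-NAME 20 mg/kg, veratrine 125 µg/kg, A23187 20 µg/kg, glipizide 30 µg/kg. Capsaicin is 1.6 μg in 20 μL intraplantar. Paw lickings are counted for 10 min.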"}, "[7]": {"test_system": "Mus musculus", "test": "Acute toxicity in Swiss albino mouse assessed as structural abnormality in myocardium up to 2000 mg/kg, po administered as single dose through gavage measured after 14 days by haematoxylin and eosin staining based assay", "assay_type": "organism-based", "conditions": "in vivo, 336 h", "method_in_brief": "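Mice given vehicle or 50, 300 or 2000 mg Kg⁻¹ after 4 h fasting, three per group, following OECD 2001 guidance. At 14 days, one control animal and one 2000 mg Kg⁻¹ animal were sacrificed. Myocardium, liver and kidney were examined histologically by H and E staining.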"}, "[8]": {"target": "Prostaglandin G/H synthase 1 (Homo sapiens) (UniProt P23219)", "test": "Binding affinity to COX1 (unknown origin) at 100 uM by isothermal titration calorimetry", "method_in_brief": "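Isothermal titration calorimetry in HEPES buffer, pH 7.4. The ligand stock is 100 μM in ethanol/HEPES (1:99). The syringe is stirred at 500 rpm and delivers 19 injections of 2 μL into the enzyme-containing cell at 120 s intervals. Heats from buffer-only control titrations are subtracted. The fit gives Ka, ΔH and ΔS. Run in triplicate.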"}}, "note": "Calls of active or inactive are those of the source. The rule behind the calls is not given here. Residues, ends and D or L forms follow the SMILES beside them.", "data": [{"smiles": "COC(=O)[C@H](CC(C)C)NC(=O)[C@H](Cc1ccccc1)NC(=O)CNC(=O)CN", "note": "(H-GGFL-OMe)", "values": [{"measurement": "Activity", "setting": "[1]", "value": 5.8, "unit": "ng/mL"}, {"measurement": "inhibition in vivo at 5 mg/kg", "setting": "[2]", "value": 80, "unit": "%"}, {"measurement": "Activity", "setting": "[3]", "value": "Active"}, {"measurement": "Activity", "setting": "[4]", "value": "inactive"}, {"measurement": "Activity", "setting": "[5]", "value": "Active"}, {"measurement": "Activity", "setting": "[6]", "value": "Active"}, {"measurement": "Activity", "setting": "[7]", "value": "Non-toxic"}, {"measurement": "Ka", "setting": "[8]", "value": 0.41, "unit": "×10³ /M"}]}]}
